Runt-SMMHC FRET: inhibitors of RUNX1 Runt–CBFb-SMMHC binding, primary screen, biochemical, FRET, Cerulean-Runt, Venus-CBFb-SMMHC, uHTS. Runt-related transcription factor 1 (Homo sapiens) + Core-binding factor subunit beta …. Cerulean-Runt/Venus-CBFb-SMMHC FRET ratio 530/480, 1 h. inhibition, % at 20 µM. hit rate 0.74% among 220,000. AID 1434, 2008;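 active = mean inhibition across duplicate retests at 20 µM reaching about 50%, limit read from the data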;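 also: 0% = DMSO wells and 100% = wells with excess untagged CBFb-SMMHC; inhibitors lower the FRET ratio by blocking Runt binding to CBFb-SMMHC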
Target sequence (Q01196 whole entry, looked up): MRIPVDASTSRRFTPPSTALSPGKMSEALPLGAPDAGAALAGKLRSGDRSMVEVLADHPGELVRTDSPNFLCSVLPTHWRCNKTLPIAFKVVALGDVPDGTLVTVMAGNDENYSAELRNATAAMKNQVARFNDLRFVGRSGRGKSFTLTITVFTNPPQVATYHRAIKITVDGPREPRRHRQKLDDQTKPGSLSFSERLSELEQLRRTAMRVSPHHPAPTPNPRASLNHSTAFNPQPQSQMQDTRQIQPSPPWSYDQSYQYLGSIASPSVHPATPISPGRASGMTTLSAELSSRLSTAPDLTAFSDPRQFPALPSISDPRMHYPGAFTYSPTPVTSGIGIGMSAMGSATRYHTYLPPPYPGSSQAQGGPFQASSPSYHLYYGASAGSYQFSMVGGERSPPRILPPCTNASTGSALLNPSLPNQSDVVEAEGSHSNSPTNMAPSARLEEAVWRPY
Target sequence (Q13951 whole entry, looked up): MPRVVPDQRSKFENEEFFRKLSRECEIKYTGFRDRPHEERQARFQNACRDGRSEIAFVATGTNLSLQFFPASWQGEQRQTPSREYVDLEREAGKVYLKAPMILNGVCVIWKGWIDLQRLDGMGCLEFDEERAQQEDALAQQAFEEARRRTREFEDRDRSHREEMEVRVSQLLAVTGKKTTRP
MEX-5 binding: MEX-5 zinc finger RNA-binding disruptors – biochemical, C. elegans, fluorescence polarization, MLPCN library, primary screen. activity score (negative = inhibition of binding), % at 10 µM. hit rate 0.38% among 300,000. MEX-5/FITC-TCR2 RNA binding; active compounds read low. AID 1832, 2009;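 active = inhibition past about -25% in most replicates, and total fluorescence under double the plate's negative control median, limit read from the data; inconclusive = replicates evenly split on the limit, or fluorescence at least double controls; inactive = too little inhibition in most replicates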;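 also: 0% = DMSO and -100% = 5 µM competing unlabeled TCR2 RNA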
proKLK7 act: proKLK7 zymogen activators, primary screen, biochemical, fluorescence intensity; Kallikrein-7 (Homo sapiens), P49862; purified proKLK7, EDANS-DABCYL substrate fluorescence; 100% is mature enzyme control, 0% vehicle; activation, % at 7 µM; hit rate 0.9% among 370,000; AID 652039, 2013;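 active = activation above the mean of all tested compounds plus 3 SD, computed per campaign excluding outliers beyond control limits, cut at about 13% in these data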
RanGTP-Impb inh: inhibitors of RanGTP-importin-beta interaction, primary screen, biochemical, FRET, CFP-Ran, YFP-importin-beta, homogeneous; inhibition, % (concentration not given with the values); hit rate 1.1% among 300,000; AID 2216, 2009; cell-free CFP-Ran/YFP-importin-beta FRET ratio;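 active = more than half of the replicate wells show a fall in the fluorescence ratio signal beyond about 16%, limit read from the data, passing the limit was not always enough; inconclusive = exactly half of the replicate wells pass the set limit; inactive = fewer than half of replicates pass the limit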;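 also: 0% = DMSO wells and 100% = Ran loaded with GDP instead of GTP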
Runt-CBFb FRET: inhibitors of RUNX1 Runt–CBFb binding, primary screen, biochemical, FRET, Cerulean-Runt, Venus-CBFb, uHTS; Runt-related transcription factor 1 (Homo sapiens) + Core-binding factor subunit beta …; inhibition, % at 20 µM; Cerulean-Runt/Venus-CBFb FRET ratio 530/480, 1 h; hit rate 0.46% among 220,000;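 active = inhibition over about 50% at 20 µM in the single-dose screen, limit read from the data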;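 also: 0% = DMSO wells and 100% = excess unlabeled CBFb competitor control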
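Assay system: Cerulean-Runt domain / Medium: Tris 50 mM pH 7.5, KCl, K2SO4, 0.01% BSA / Timing: protein complex preformed 1 h, compound exposure 1 h, room temperature, dark / Measured by: FRET, excitation 422 nm, emission at 530 and 480 nm / Evaluation: loss of energy transfer signal / Control set: 5 µM unlabeled CBFb as full-inhibition high control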
proKLK7 act conf: proKLK7 zymogen activators, confirmation, biochemical, fluorescence intensity, triplicate; shares compounds with proKLK7 act; purified proKLK7, EDANS-DABCYL substrate fluorescence; scaled: vehicle 0, mature enzyme 100; activation, % at 7 µM; hit rate 68% among 3,200; AID 686949, 2013;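 active = activation, as change over the incubation, above the mean of all tested compounds plus 3 SD, cut at about 13% in these data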
EDANS-DABCYL int: EDANS-DABCYL substrate optical interference, artefact control for kallikrein-7 zymogen activator project, biochemical, fluorescence intensity, high throughput; shares compounds with proKLK7 act; no enzyme, 4 h; solvent 0%, active enzyme control 100%; activation, % at 7 µM; hit rate 80% among 3,200;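 active = activation above the all-compound mean plus 3 SD, ignoring values outside control-based bounds, cut at about 4.8% in these data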;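 also: value is the 4 h activation minus the activation read at time zero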
K7 EDANS ctr: counter-screen for kallikrein-7 activators: EDANS-DABCYL interference, dose response | shares compounds with proKLK7 act | EDANS-DABCYL peptide fluorescence interference, no enzyme | EC50, µM | hit rate 20% among 250 | AID 720493;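 active = compounds that raise the fluorescence signal in this interference counterscreen, with EC50 at or below 10 µM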;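 also: intact quenched peptide substrate alone read at 355 nm excitation and 520 nm emission; signal is fluorescence gain from T0 to T4 after four hours at room temperature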
* = called active by the depositor. Compounds with a hit are over-represented: about 2.1% of the library has one in this group of screens.

`COCCCNC(=O)c1ccc(-c2nc3ccccc3nc2-c2ccccc2)cc1` gave MEX-5 binding 0, proKLK7 act 1 and RanGTP-Impb inh 2.
`CCCc1cc(=O)oc2cc(C)cc(OCC(=O)Nc3ccccn3)c12` gave MEX-5 binding 3, proKLK7 act 1 and RanGTP-Impb inh 2.
`CC1(c2ccccn2)Nc2ccccc2-c2nc3ccccc3n21` (centres undefined) gave Runt-SMMHC FRET 8, MEX-5 binding 0, proKLK7 act 56*, RanGTP-Impb inh 1, Runt-CBFb FRET 1, proKLK7 act conf 10 and EDANS-DABCYL int 3.
Screening COc1ccc(C2Nc3ccccc3C(=O)N2NS(=O)(=O)c2ccccc2)cc1 (centres undefined) returned Runt-SMMHC FRET 3, MEX-5 binding 3, proKLK7 act 17*, RanGTP-Impb inh inconclusive, Runt-CBFb FRET 1, proKLK7 act conf 9 and EDANS-DABCYL int 7.7*.
For CCC1(O)C(=O)OCc2c1cc1n(c2=O)Cc2cc3c(N)cccc3nc2-1 (centres undefined) the results were proKLK7 act 23*, proKLK7 act conf 64* and EDANS-DABCYL int 67*.
For CCN1CCN(CC(O)COc2ccc3c(C)cc(=O)oc3c2)CC1 (centres undefined) the results were Runt-SMMHC FRET 1, MEX-5 binding 1, proKLK7 act -3, RanGTP-Impb inh -2 and Runt-CBFb FRET 3.
For COc1ccc(C(=O)NCC(c2ccccc2)N2CCCC2)cc1S(=O)(=O)N1CCOCC1 (centres undefined) the results were proKLK7 act 0.
CC(=O)Nc1ccccc1NC(=O)C/C(C)=N/NC(=O)c1ccccn1 was read as MEX-5 binding 1, proKLK7 act 1 and RanGTP-Impb inh -1.
Screening Cc1ccc(C(=O)N2CCc3cc4c(cc3C2C)OCCCO4)cc1 (centres undefined) returned MEX-5 binding -3, proKLK7 act 13*, RanGTP-Impb inh inconclusive, proKLK7 act conf 6 and EDANS-DABCYL int 6.7*.
CCCc1cc(=O)oc2cc(C)cc(OCC(=O)O)c12 was read as Runt-SMMHC FRET -1, MEX-5 binding 4, proKLK7 act 19*, RanGTP-Impb inh 0, Runt-CBFb FRET -2, proKLK7 act conf 36* and EDANS-DABCYL int 34*.
COc1ccc(C(=O)Nc2ccc(NC(=O)c3ccco3)c(Cl)c2)cc1OC was read as Runt-SMMHC FRET -3, MEX-5 binding -1, proKLK7 act 16*, RanGTP-Impb inh 1, Runt-CBFb FRET -1, proKLK7 act conf 2 and EDANS-DABCYL int 4.
Screening O=C1c2ccccc2NC(c2ccc(F)cc2)N1Cc1ccco1 (centres undefined) returned Runt-SMMHC FRET 6, MEX-5 binding -1, proKLK7 act 15*, RanGTP-Impb inh 1, Runt-CBFb FRET -1, proKLK7 act conf 11 and EDANS-DABCYL int 19*.
Screening CCOCCCn1c(=N)c(C(=O)NCCN2CCOCC2)cc2c(=O)n3cccc(C)c3nc21 returned proKLK7 act 45*, proKLK7 act conf 14*, EDANS-DABCYL int 3 and K7 EDANS ctr >70.
For Cc1c(OCC(=O)OC(C)(C)C)ccc2c3c(c(=O)oc12)CCC3 the results were Runt-SMMHC FRET 1, MEX-5 binding -1, proKLK7 act -2, RanGTP-Impb inh 5 and Runt-CBFb FRET -7.
Screening COC(C/C=C\C(=O)[C@@H](C)OCc1ccccc1)OC returned MEX-5 binding -6 and RanGTP-Impb inh inconclusive.
For CCOC(=O)N1CCN(C(=O)COc2ccc3c(c2)C(=O)CC2(CCN(C(C)=O)CC2)O3)CC1 the results were Runt-SMMHC FRET 3, MEX-5 binding -2, proKLK7 act 26*, RanGTP-Impb inh inconclusive, Runt-CBFb FRET 1, proKLK7 act conf 71* and EDANS-DABCYL int 75*.
`Cc1cc(-c2ccc(C(=O)O)s2)cnc1N` gave Runt-SMMHC FRET -2, MEX-5 binding -1, proKLK7 act 31*, RanGTP-Impb inh 3, Runt-CBFb FRET -2, proKLK7 act conf 61* and EDANS-DABCYL int 70*.
Screening COC(=O)c1cc(N2CCN(C)CC2)nc2ccccc12 returned Runt-SMMHC FRET -38, MEX-5 binding inconclusive, proKLK7 act 61*, RanGTP-Impb inh -49, Runt-CBFb FRET -28, proKLK7 act conf 15* and EDANS-DABCYL int 13*.
Screening CN1c2ccc(Cl)cc2C(=O)NC1C1CC=CCC1 (centres undefined) returned Runt-SMMHC FRET 95*, MEX-5 binding 0, proKLK7 act 14*, RanGTP-Impb inh 30*, Runt-CBFb FRET 42, proKLK7 act conf -5 and EDANS-DABCYL int -9.
For COc1ccccc1Oc1c(C)oc2c(CN3CCOCC3)c(O)ccc2c1=O the results were Runt-SMMHC FRET 1, MEX-5 binding 0, proKLK7 act 189*, RanGTP-Impb inh 2, Runt-CBFb FRET 1, proKLK7 act conf 42* and EDANS-DABCYL int 49*.
`O=C(Nc1nc(=O)n(C(=O)c2cccc(C(F)(F)F)c2)s1)c1ccccc1` gave Runt-SMMHC FRET 0, MEX-5 binding -1, proKLK7 act 0, RanGTP-Impb inh 4 and Runt-CBFb FRET -2.
For COCCNC(=O)C1(C)CCCN(Cc2ccc(OCc3ccccc3)cc2)C1 (centres undefined) the results were proKLK7 act 0.
O=C(Nc1ccc2c(c1)[nH]c(=O)c1ccccc12)C(F)(F)F was read as proKLK7 act 211*, proKLK7 act conf 163* and EDANS-DABCYL int 153*.
For COc1ccc(N2C3=C(C(=O)CC(C)(C)C3)C(c3cnn(C)c3)C3=C2CC(C)(C)CC3=O)cc1 the results were Runt-SMMHC FRET 82*, MEX-5 binding -2, proKLK7 act 21*, RanGTP-Impb inh 57*, Runt-CBFb FRET 107*, proKLK7 act conf -15 and EDANS-DABCYL int -10.
Screening Cn1c(C(=O)N2CCc3ccccc3C2)cc2c(=O)n3ccccc3nc21 returned Runt-SMMHC FRET 79*, MEX-5 binding 0, proKLK7 act 16*, RanGTP-Impb inh 1, Runt-CBFb FRET 21, proKLK7 act conf -33 and EDANS-DABCYL int -26.
